Results on two compounds are retold here after ChEMBL document CHEMBL4396879, “Conjugation of Short Peptides to Dibenzodiazepinone-Type Muscarinic Acetylcholine Receptor Ligands Determines M2R Selectivity” (J Med Chem, 2019).

Data set [1] addresses T1, Muscarinic acetylcholine receptor M5 (Homo sapiens, UniProt P08912).
T1 sequence (P08912 whole entry): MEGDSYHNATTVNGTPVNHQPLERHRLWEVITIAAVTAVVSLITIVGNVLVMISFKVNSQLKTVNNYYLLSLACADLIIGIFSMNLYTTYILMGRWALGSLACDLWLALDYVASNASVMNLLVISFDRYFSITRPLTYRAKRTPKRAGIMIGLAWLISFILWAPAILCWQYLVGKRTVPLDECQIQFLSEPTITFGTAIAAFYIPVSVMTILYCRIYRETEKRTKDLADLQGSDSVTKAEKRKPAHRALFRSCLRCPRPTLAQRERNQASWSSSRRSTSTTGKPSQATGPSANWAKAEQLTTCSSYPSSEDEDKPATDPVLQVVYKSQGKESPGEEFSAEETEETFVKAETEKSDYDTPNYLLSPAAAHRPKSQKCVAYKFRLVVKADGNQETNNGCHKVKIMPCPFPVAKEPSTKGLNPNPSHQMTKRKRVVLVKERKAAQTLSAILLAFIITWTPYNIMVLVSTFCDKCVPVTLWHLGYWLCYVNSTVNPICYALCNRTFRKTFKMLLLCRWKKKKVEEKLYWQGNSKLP
The data set can be described thus: Displacement of [3H]-NMS from human muscarinic M5 receptor expressed in CHO-K9 cells after 3 hrs by microbeta2 scintillation counting method. The data set is classed as cell-based. The essentials:
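[3H]NMS competition binding on intact CHO-hMxR cells in L15 medium with 1% BSA, 3 h at 22 ± 1 °C with gentle shaking. [3H]NMS was 0.2 nM (M1, M2, M3), 0.1 nM (M4) or 0.3 nM (M5). […] Cells were lysed in urea/acetic acid/Triton and counted by liquid scintillation. Ki from Cheng-Prusoff. Triplicates, ≥3 experiments.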

Data set [2] in a line: Stability of the compound in human plasma:PBS of pH 7.4 (1:2) assessed as intact compound at 100 uM incubated for 1 hr by LC-MS analysis. Format: ADME, cell-free. To be noted: plasma diluted with PBS (1:2), read-out: Stability. A digest of the protocol: (§1)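 Compound added at 100 μM (from 5 mM stock in acetonitrile/0.04% TFA 3:7) to heparinized human plasma/PBS pH 7.4 (1:2 v/v) with 10 μM 1-methyl-D-tryptophan as internal standard. Incubated shaking at 37 °C in triplicate. Aliquots were EtOH/acetonitrile-precipitated and analysed by RP-HPLC at 220 nm, with recovery correction against four-point calibrations.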

Data set [3] deals with T2, Muscarinic acetylcholine receptor M2 (Homo sapiens, UniProt P08172).
T2 sequence (P08172 whole entry): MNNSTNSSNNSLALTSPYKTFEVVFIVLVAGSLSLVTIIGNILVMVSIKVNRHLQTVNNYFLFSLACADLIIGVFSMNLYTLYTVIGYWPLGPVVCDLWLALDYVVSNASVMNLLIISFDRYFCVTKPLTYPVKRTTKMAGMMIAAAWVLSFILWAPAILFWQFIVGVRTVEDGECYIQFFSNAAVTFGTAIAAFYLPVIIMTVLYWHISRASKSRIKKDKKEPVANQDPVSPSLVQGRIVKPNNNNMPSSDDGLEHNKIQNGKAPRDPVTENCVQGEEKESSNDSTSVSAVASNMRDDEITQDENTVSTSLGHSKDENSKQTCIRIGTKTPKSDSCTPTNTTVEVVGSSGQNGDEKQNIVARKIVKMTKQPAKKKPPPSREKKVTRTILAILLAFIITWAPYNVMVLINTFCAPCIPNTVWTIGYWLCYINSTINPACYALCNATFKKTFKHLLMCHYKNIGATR
The data set can be described thus: Competitive displacement of [3H]-NMS from human muscarinic M2 receptor expressed in CHO-K9 cells using 2 nM [3H]-NMS after 3 hrs by microbeta2 scintillation counting method. The data set is classed as cell-based. A digest of the protocol:
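Intact CHO-hM2R cells incubated at 22 °C with a high [3H]NMS concentration (2 nM). […] Curves were fitted by four-parameter logistic fits. Mean ± SEM from ≥4 experiments in triplicate.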

Data set [4] addresses Muscarinic acetylcholine receptors; M2 & M3 (Homo sapiens) (UniProt P20309+P08172). The data set can be described thus: Selectivity ratio of Ki for human muscarinic M3 receptor expressed in CHO-K9 cells to Ki for human muscarinic M2 receptor expressed in CHO-K9 cells. Format: cell-based. The essentials:
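Ratio of mean Ki values. Each Ki came from an individual [3H]NMS competition experiment at the given CHO-hMxR subtype, converting IC50 to Ki by Cheng-Prusoff before averaging.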

Data set [5] is described as follows: Stability of the compound in human plasma used as 1:2 ratio of plasma to pH 7.4 PBS assessed as intact compound at 100 uM incubated for 48 hr by LC-MS analysis. The data set is classed as ADME, cell-free. To be noted: plasma diluted with PBS (1:2), read-out: Stability. A digest of the protocol:
as §1

Usually Ki stands for the dissociation constant of the complex between target and ligand, obtained from inhibition or displacement. A high value points to a looser hold on the target. One may read the IC50 as the concentration that gives 50% inhibition. Consider `CC(=O)N[C@@H](CCCCN)C(=O)N[C@@H](C)C(=O)N[C@@H](CCCNC(=N)N)C(=O)NCCN1CCN(CCCCC2CCN(CC(=O)N3c4ccccc4NC(=O)c4ccccc43)CC2)CC1`, for which, in data set [1], the inhibition constant (Ki) was 295 nM. Further, the remaining at 1 h, 100 µM in data set [2] is above 99%. In data set [3], this compound gave a 50% inhibitory concentration (IC50) of 1.78 nM and an inhibition constant Ki of 0.0794 nM. The Ratio Ki in data set [4] was 1800. The remaining at 48 h, 100 µM in data set [5] is above 99%.

The compound `CC(=O)N[C@@H](CCCCN)C(=O)N[C@@H](CCCNC(=N)N)C(=O)NCCCCC1CCN(CC(=O)N2c3ccccc3NC(=O)c3ccccc32)CC1` had a Ki in data set [1] of 427 nM. In addition, in data set [2], the remaining at 1 h, 100 µM amounted to 99%. In data set [3], the concentration for half-maximal inhibition (IC50) was 41.7 nM and the inhibition constant Ki was 2.04 nM. Further, the Ratio Ki in data set [4] was found to be 6500. Also, the remaining at 48 h, 100 µM in data set [5] is above 99%.
